Laboratory results: ChEMBL document CHEMBL4219109, “Design, synthesis and biological evaluation of novel hydroxamic acid based histone deacetylase 6 selective inhibitors bearing phenylpyrazol scaffold as surface recognition motif” (Bioorg Med Chem, 2018)

Legend:
HepG2 = test: Antiproliferative activity against human HepG2 cells after 96 hrs by MTT assay; type: functional
Summary of the method: (§1)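 Cells from Shanghai Cell Bank; A549 grown in high-glucose DMEM and HepG2 in MEM, both with 10% FBS plus penicillin/streptomycin, at 37°C in 5% CO₂. Seeded at 1.5-3.5×10⁴ cells/well for 24 h, then given graded compound concentrations for 96 h. MTT solution (2 mg/mL) added for 4 h, formazan dissolved in DMSO, A570 read. Growth expressed as treated/untreated cell number ratio.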

A549 = test: Antiproliferative activity against human A549 cells after 96 hrs by MTT assay; type: functional; summary of the method: as §1
Histone deacetylase 2 = Histone deacetylase 2 (Homo sapiens, UniProt Q92769); test: Inhibition of full length recombinant human C-terminal His-tagged HDAC2 expressed in baculovirus infected sf9 cells using Boc-Lys-(Ac)-AMC as substrate preincubated for 15 mins followed by substrate addition measured after 60 mins by fluorescence assay
Histone deacetylase = test: Inhibition of HDAC in human HeLa nuclear extract using Boc-Lys-(Ac)-AMC as substrate preincubated for 15 mins followed by substrate addition measured after 60 mins by fluorescence assay; type: protein assay
[1] = biological target: T1, Protein deacetylase HDAC6 (Homo sapiens, UniProt Q9UBN7); test: Inhibition of full length recombinant human N-terminal GST-tagged HDAC6 expressed in baculovirus infected sf9 cells using Boc-Lys-(Ac)-AMC as substrate preincubated for 15 mins followed by substrate addition measured after 60 mins by fluorescence assay
T1 sequence (Q9UBN7 whole entry): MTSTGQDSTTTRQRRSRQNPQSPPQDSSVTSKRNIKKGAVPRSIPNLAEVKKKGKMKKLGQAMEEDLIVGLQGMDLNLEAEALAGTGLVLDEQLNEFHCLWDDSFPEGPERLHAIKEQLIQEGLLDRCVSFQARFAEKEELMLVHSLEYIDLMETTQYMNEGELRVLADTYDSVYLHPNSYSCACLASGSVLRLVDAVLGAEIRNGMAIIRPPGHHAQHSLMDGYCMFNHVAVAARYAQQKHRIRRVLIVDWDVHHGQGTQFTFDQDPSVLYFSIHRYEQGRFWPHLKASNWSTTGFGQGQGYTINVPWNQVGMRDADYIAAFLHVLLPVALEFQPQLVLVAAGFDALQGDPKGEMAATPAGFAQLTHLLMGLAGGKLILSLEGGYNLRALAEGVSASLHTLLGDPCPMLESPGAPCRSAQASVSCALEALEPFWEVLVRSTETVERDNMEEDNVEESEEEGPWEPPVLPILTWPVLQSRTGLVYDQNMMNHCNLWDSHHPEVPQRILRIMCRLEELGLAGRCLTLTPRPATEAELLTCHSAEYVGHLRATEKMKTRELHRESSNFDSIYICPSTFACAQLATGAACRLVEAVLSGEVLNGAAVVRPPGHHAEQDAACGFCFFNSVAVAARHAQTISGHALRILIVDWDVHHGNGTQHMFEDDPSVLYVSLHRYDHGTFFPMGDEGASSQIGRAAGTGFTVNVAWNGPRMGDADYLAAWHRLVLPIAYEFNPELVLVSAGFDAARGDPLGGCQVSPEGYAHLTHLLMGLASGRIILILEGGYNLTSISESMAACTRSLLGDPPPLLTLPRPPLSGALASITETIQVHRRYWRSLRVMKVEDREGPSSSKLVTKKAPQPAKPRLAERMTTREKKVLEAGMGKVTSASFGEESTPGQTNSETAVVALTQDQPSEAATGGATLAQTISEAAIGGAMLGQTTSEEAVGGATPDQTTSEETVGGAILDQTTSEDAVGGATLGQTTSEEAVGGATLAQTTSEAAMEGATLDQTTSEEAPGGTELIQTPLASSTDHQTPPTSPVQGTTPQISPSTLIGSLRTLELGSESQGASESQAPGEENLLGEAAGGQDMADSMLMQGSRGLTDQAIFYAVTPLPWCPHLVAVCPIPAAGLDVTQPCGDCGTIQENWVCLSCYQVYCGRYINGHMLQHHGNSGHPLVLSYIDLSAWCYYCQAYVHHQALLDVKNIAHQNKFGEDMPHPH

[2] = biological target: Histone deacetylase 3/Nuclear receptor corepressor 2 (HDAC3/NCoR2) (Homo sapiens, UniProt O15379); test: Inhibition of full length recombinant human C-terminal His-tagged HDAC3/N-terminal GST-tagged NCOR2 (395 to 489 residues) expressed in baculovirus infected sf9 cells using Boc-Lys-(Ac)-AMC as substrate preincubated for 15 mins followed by substrate addition measured after 60 mins by fluorescence assay
Histone deacetylase 8 = biological target: T2, Histone deacetylase 8 (Homo sapiens, UniProt Q9BY41); test: Inhibition of full length recombinant human C-terminal His-tagged HDAC8 expressed in baculovirus infected sf9 cells using Boc-Lys-(TFA)-AMC as substrate preincubated for 15 mins followed by substrate addition measured after 60 mins by fluorescence assay
T2 sequence (Q9BY41 whole entry): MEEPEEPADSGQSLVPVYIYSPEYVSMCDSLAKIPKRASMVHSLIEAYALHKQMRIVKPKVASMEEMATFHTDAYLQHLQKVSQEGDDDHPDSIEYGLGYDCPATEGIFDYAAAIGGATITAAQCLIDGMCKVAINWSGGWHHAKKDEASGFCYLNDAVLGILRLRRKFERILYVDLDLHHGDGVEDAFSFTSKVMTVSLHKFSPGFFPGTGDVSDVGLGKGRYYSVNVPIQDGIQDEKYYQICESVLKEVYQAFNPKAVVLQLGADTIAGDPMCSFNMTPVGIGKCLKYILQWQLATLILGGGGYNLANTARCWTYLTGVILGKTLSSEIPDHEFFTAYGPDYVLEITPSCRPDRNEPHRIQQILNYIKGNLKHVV

Histone deacetylase 1 = Histone deacetylase 1 (Homo sapiens, UniProt Q13547); test: Inhibition of full length recombinant human C-terminal FLAG/His-tagged HDAC1 expressed in baculovirus infected sf9 cells using Boc-Lys-(Ac)-AMC as substrate preincubated for 15 mins followed by substrate addition measured after 60 mins by fluorescence assay
Sequence of Histone deacetylase 1 (Q13547 whole entry): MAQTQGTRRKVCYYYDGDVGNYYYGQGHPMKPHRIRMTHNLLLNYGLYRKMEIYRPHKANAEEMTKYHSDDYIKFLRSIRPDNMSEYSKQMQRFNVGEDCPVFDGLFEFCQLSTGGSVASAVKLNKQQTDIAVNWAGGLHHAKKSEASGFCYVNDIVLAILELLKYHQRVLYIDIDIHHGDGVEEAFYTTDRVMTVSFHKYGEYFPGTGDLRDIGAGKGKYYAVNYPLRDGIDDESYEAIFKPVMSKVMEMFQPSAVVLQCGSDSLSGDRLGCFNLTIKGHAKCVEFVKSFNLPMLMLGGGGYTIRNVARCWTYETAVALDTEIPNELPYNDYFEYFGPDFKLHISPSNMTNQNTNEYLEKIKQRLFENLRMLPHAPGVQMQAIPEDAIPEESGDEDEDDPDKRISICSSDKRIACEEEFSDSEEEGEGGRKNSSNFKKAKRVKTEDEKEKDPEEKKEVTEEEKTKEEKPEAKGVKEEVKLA

Sequence of Histone deacetylase 3/Nuclear receptor corepressor 2 (HDAC3/NCoR2) (O15379 whole entry, the tested form may be a part): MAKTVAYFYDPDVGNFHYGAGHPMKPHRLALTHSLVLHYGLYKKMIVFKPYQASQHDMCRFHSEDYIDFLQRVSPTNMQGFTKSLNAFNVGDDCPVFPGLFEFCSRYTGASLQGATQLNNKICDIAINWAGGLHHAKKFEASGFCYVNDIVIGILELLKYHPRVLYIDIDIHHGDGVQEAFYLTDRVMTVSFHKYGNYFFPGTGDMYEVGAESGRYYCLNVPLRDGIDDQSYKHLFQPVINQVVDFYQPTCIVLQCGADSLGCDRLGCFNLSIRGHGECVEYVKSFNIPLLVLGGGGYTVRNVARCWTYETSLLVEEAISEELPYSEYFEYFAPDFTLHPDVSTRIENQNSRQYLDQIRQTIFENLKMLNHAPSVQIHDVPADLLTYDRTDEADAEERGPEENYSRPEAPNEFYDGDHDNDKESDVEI
Sequence of Histone deacetylase 3/Nuclear receptor corepressor 2 (HDAC3/NCoR2) (Q9Y618 whole entry, further chain, the tested form may be a part): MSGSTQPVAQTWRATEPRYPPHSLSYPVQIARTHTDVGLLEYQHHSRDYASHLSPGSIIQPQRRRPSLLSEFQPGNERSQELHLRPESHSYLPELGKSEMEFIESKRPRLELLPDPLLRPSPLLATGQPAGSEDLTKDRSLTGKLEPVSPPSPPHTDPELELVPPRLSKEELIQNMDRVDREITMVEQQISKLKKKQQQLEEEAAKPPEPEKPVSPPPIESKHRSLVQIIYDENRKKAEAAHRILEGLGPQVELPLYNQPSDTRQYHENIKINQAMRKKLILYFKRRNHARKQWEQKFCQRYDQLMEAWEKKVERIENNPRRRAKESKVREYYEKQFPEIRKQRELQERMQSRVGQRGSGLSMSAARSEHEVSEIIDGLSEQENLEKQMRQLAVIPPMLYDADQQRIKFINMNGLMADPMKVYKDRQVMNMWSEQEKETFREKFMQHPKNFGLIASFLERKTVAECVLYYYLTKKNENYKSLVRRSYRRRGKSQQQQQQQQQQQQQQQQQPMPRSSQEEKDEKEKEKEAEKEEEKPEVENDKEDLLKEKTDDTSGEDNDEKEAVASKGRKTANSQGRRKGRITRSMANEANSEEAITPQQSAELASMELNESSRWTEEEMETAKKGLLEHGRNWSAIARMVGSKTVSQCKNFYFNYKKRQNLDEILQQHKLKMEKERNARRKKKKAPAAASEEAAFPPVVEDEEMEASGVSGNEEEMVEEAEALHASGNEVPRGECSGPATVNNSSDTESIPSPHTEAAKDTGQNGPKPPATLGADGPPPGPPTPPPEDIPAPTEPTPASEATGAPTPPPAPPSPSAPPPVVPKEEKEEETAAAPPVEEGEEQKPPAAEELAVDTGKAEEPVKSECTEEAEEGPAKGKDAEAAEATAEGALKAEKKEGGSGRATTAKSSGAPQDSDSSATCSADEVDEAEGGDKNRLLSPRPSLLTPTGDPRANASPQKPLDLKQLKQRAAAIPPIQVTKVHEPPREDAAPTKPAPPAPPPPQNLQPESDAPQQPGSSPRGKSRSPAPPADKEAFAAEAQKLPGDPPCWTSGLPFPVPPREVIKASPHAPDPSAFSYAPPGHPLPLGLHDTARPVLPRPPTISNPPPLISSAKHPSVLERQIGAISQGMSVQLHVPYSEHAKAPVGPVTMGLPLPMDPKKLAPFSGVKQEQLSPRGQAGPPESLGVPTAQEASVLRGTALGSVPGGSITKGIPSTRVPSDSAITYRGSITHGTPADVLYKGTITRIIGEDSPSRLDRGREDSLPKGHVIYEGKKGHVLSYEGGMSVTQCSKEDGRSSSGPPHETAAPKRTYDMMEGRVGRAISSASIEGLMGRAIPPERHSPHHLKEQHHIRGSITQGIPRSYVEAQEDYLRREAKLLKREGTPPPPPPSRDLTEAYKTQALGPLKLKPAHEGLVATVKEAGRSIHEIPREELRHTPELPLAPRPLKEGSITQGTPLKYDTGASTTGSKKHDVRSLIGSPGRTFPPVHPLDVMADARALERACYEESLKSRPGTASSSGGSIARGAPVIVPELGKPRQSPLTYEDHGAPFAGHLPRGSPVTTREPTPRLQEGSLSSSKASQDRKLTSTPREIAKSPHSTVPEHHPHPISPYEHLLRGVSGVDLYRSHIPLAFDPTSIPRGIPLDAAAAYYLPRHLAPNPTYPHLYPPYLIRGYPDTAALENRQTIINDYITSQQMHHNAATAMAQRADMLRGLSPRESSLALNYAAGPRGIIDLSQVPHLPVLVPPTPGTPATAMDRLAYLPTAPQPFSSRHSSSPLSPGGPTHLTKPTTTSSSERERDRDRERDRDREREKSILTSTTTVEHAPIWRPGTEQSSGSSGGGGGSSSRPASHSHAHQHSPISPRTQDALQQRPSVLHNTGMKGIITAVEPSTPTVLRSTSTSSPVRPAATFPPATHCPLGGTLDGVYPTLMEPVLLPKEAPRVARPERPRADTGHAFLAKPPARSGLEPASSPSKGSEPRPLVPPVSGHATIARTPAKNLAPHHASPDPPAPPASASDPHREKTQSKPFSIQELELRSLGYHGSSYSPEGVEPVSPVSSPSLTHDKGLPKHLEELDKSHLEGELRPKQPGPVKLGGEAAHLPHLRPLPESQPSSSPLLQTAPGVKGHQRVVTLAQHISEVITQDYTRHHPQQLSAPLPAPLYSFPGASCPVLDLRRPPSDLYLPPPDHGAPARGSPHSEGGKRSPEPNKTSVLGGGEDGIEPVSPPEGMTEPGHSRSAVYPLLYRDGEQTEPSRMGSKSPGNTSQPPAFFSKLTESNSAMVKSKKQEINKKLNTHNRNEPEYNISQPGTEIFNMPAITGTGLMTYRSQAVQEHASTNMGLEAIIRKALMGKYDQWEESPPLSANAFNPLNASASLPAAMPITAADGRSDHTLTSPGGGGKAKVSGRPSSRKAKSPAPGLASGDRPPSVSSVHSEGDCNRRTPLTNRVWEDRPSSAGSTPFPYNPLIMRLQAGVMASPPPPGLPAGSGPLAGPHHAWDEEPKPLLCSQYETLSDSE
Sequence of Histone deacetylase 2 (Q92769 whole entry): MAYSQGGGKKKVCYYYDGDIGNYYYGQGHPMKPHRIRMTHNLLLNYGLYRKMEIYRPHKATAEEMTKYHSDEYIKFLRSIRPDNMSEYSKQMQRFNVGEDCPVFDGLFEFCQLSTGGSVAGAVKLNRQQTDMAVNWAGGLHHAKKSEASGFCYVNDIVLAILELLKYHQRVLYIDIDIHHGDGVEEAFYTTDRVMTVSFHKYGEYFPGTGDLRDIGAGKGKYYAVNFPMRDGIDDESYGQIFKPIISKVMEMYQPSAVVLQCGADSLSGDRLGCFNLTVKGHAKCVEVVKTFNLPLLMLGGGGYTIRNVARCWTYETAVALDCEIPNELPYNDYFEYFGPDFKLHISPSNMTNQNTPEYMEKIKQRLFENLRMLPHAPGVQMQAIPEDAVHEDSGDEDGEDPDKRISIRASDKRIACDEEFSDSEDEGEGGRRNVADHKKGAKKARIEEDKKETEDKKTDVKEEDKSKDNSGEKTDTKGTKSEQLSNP

Row | Structure (SMILES) | GI50 (HepG2) [nM] | GI50 (A549) [nM] | IC50 (Histone deacetylase 2) [nM] | IC50 (Histone deacetylase) [nM] | IC50 [1] [nM] | IC50 [2] [nM] | IC50 (Histone deacetylase 8) [nM] | GI50 (HepG2; Homo sapiens, HepG2, 96 h) [nM] | GI50 (A549; Homo sapiens, A549, 96 h) [nM] | IC50 (Histone deacetylase 1) [nM]
1 | O=C(CCCCCCC(=O)Nc1ccccc1)NO [VORINOSTAT] | 22000 | 5020 | – | – | – | – | – | – | – | –
2 | Cc1cc(-c2ccc3c(c2)OCO3)n(Cc2ccc(C(=O)NO)cc2)n1 | – | – | 135 | 16 | 36 | 92 | > 5000 | 16500 | 23200 | 430
3 | Cc1ccc(-c2cc(C)n(Cc3ccc(C(=O)NO)cc3)n2)cc1 | – | – | 41 | 13 | 7 | 26 | > 5000 | 21200 | 11200 | 133
4 | CCc1cc(-c2ccc(F)cc2)nn1Cc1ccc(C(=O)NO)cc1 | – | – | 391 | 165 | 35 | 228 | > 5000 | 16700 | 19200 | 487
5 | Cc1ccc(-c2cc(C(F)(F)F)n(Cc3ccc(C(=O)NO)cc3)n2)cc1 | – | – | 47 | 33 | 16 | 21 | > 5000 | 8580 | 15500 | 110
6 | O=C(CCCNC(=O)c1cc(-c2ccc(F)cc2)[nH]n1)NO | – | – | 1830 | 2603 | 1060 | 1430 | > 5000 | 88000 | > 100000 | 3740
7 | Cc1ccc(-c2cc(C(F)(F)F)nn2CCc2ccc(C(=O)NO)cc2)cc1 | – | – | 635 | 1460 | 540 | 816 | > 5000 | 24000 | 29300 | 1070
8 | O=C(CCCCCCNC(=O)c1cc(-c2ccc(F)cc2)[nH]n1)NO | – | – | 40 | 43 | 22 | 35 | 2950 | 23200 | 1980 | 79
9 | CCc1cc(-c2ccc(F)cc2)n(Cc2ccc(C(=O)NO)cc2)n1 | – | – | 1500 | 1792 | 69 | 1840 | > 5000 | 7760 | 16700 | 3610
10 | O=C(NO)c1ccc(Cn2nc(Cc3ccccc3)cc2-c2ccc(F)cc2)cc1 | – | – | > 5000 | > 5000 | 420 | > 5000 | > 5000 | – | – | > 5000
11 | Cc1ccc(-c2cc(C(F)(F)F)nn2Cc2ccc(C(=O)NO)cc2)cc1 | – | – | 1220 | 231 | 27 | 128 | > 5000 | 7500 | 10600 | 925
12 | CCCc1cc(-c2ccc(F)cc2)nn1Cc1ccc(C(=O)NO)cc1 | – | – | 362 | 476 | 107 | 290 | > 5000 | 16800 | 15200 | 541
13 | Cc1ccc(-c2cc(C(F)(F)F)nn2-c2ccc(C(=O)NO)cc2)cc1 | – | – | 919 | 1139 | 359 | 736 | > 5000 | > 100000 | > 100000 | 836
14 | O=C(NO)c1ccc(Cn2nc(-c3ccc(F)cc3)cc2Cc2ccccc2)cc1 | – | – | 763 | 1028 | 326 | 619 | > 5000 | – | – | 1880
15 | Cc1ccc(-c2cc(C)nn2Cc2ccc(C(=O)NO)cc2)cc1 | – | – | 76 | 22 | 29 | 53 | > 5000 | 13300 | 12400 | 694
16 | Cc1cc(-c2ccc(F)cc2)nn1Cc1ccc(C(=O)NO)cc1 | – | – | 114 | 40 | 8 | 69 | > 5000 | 30000 | 11400 | 480
17 | CCCc1cc(-c2ccc(F)cc2)n(Cc2ccc(C(=O)NO)cc2)n1 | – | – | 2880 | 3827 | 167 | 1940 | > 5000 | 6660 | 16000 | > 5000
18 | Cc1ccc(-c2cc(C(F)(F)F)nn2-c2ccc(S(N)(=O)=O)cc2)cc1 [CELECOXIB] | – | – | – | 1637 | 643 | – | – | – | – | 1190
